The term IC50 denotes the concentration that gives 50% inhibition. Higher therefore signals a need for much substance. What is called ED50 is the dose that gives a 50% effect, or the effect in half of the subjects. A high value points to weaker potency.

Consider 47 compounds from ChEMBL document CHEMBL1128281 (J Med Chem, 1995).

A value given as a limit tells only on which side of the number the result lay.

Test [1] deals with Serotonin 2 (5-HT2) receptor (Rattus norvegicus, UniProt P30994+P08909+P14842). Put plainly: Affinity for 5-hydroxytryptamine 2 receptor binding sites by its ability to displace [3H]spiperone from rat frontal cortex.
For test [2], the species on record is Mus musculus. Put plainly: Ability to inhibit apomorphine-induced climbing behavior in mice. Type of test: functional. The procedure, abridged: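 Male CD-1 mice (18–30 g) were adapted for 1 h in wire-mesh cages, 8 per dose group. Distilled water or drug was given ip 30 or 60 min before apomorphine 1.5 mg/kg sc.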
The species entered for test [3] is Rattus norvegicus. Put plainly: Ability to block apomorphine-induced stereotypy in rats. Type of test: functional. The procedure, abridged:
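Male Wistar rats (150–250 g), 6–10 per dose group, given distilled water or test drug ip; apomorphine 1.5 mg/kg sc 50 min later. Rats were placed singly in cages and scored 10 min afterwards for continuous stereotyped licking or sniffing. Inhibition was the number of animals protected versus controls. ED50 was obtained by probit analysis.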

In the case of `CC(=O)c1ccc2c(c1)OCC(CCN1CCC(c3noc4cc(F)ccc34)CC1)O2` (stereo unspecified), the IC50 in test [1] is given as 91 nM. Further, the 50% effective dose (ED50) is 13.7 mg/kg in test [2] and greater than 80 mg/kg in test [3].

`CC(=O)c1ccc(OCCCN2CCC(c3noc4cc(F)ccc34)CC2)c(N(C)C)c1` displayed a 50% inhibitory concentration (IC50) in test [1] of 16 nM. The ED50 came to 0.15 mg/kg in test [2] and 4.3 mg/kg in test [3].

In test [1], `CNc1ccccc1OCCCN1CCC(c2noc3cc(F)ccc23)CC1` had a concentration for half-maximal inhibition (IC50) of 17 nM. The figures for the ED50 in test [2] and in test [3] were 0.81 mg/kg and 22.3 mg/kg, respectively.

Turning to `COc1cc2cc[nH]c2cc1OCCCN1CCC(c2noc3cc(F)ccc23)CC1`, the IC50 in test [1] stood at 3.2 nM. In addition, the values for the ED50 in test [2] and in test [3] were 2.7 mg/kg and 8.6 mg/kg, respectively.

`CC(=O)c1cccc(OCCCN2CCC(c3noc4cc(F)ccc34)CC2)c1` came in with a half-inhibitory concentration (IC50) in test [1] of 63 nM. The results for the ED50 in test [2] and in test [3] were 0.39 mg/kg and 6.4 mg/kg, respectively.

For `CCC(=O)c1ccc(OCCCN2CCC(c3noc4cc(F)ccc34)CC2)c(OC)c1`, the concentration for half-maximal inhibition (IC50) in test [1] is listed as 11 nM. Moreover, the figures for the ED50 in test [2] and in test [3] were 0.77 mg/kg and greater than 20 mg/kg, respectively.

Turning to `COc1cc(C(C)=O)ccc1OCCCCN1CCC(c2noc3cc(Cl)ccc23)CC1`, the IC50 in test [1] is recorded as 143 nM. In addition, the ED50 in test [2] is 2.4 mg/kg; in test [3], 9.7 mg/kg.

As for `COc1cc(C(=O)c2ccccc2)ccc1OCCCN1CCC(c2noc3cc(F)ccc23)CC1`, in test [1], the IC50 stood at 241 nM. In addition, the figures for the ED50 in test [2] and in test [3] were 18.1 mg/kg and greater than 80 mg/kg, respectively.

In test [1], `CC(O)c1ccc(OCCCN2CCC(c3noc4cc(F)ccc34)CC2)c(O)c1` (stereo unspecified) had a half-inhibitory concentration (IC50) of 53 nM. Besides, the ED50 in test [2] was 0.058 mg/kg; in test [3] it was 3.6 mg/kg.

In turn, `COc1cc(Br)ccc1OCCCN1CCC(c2noc3cc(F)ccc23)CC1` came in with an IC50 in test [1] of 49 nM. Further, the median effective dose (ED50) amounted to 1.6 mg/kg in test [2] and 15.3 mg/kg in test [3].

With `CNc1cc(C(C)=O)ccc1OCCCN1CCC(c2noc3cc(F)ccc23)CC1`, the concentration for half-maximal inhibition (IC50) in test [1] turned out to be 42 nM. Also, the median effective dose (ED50) is 0.15 mg/kg in test [2] and 47.6 mg/kg in test [3].

Compound `CC(=O)c1ccc(OCCCN2CCC(c3noc4cc(F)ccc34)CC2)cc1` displayed an IC50 in test [1] of 5.5 nM. Further, the values for the 50% effective dose (ED50) in test [2] and in test [3] were 0.84 mg/kg and 5.7 mg/kg, respectively.

`CCCCC(=O)c1ccc(OCCCN2CCC(c3noc4cc(F)ccc34)CC2)c(OC)c1` yielded a concentration for half-maximal inhibition (IC50) in test [1] of 89 nM. For the same compound, the values for the median effective dose (ED50) in test [2] and in test [3] were 0.78 mg/kg and 16.9 mg/kg, respectively.

For `COc1cc(C(C)=O)ccc1OCCN1CCC(c2noc3cc(Cl)ccc23)CC1`, the IC50 in test [1] turned out to be 45 nM. This compound also came in with a 50% effective dose (ED50) in test [2] greater than 20 mg/kg.

The compound `COc1cc(OCCCN2CCC(c3noc4cc(F)ccc34)CC2)ccc1C(C)=O` displayed an IC50 in test [1] of 23 nM. The ED50 in test [2] was 0.28 mg/kg; in test [3] it was 8.2 mg/kg.

As to `CC(=O)c1ccc(OCCCN2CCC(c3noc4cc(F)ccc34)CC2)c(O)c1`, the half-inhibitory concentration (IC50) in test [1] turned out to be 2.9 nM. In addition, the ED50 in test [2] came to 0.054 mg/kg; in test [3], 0.7 mg/kg.

On to `COc1cc(C(=O)C(F)(F)F)ccc1OCCCN1CCC(c2noc3cc(F)ccc23)CC1`, for which, in test [1], the IC50 worked out at 38 nM. The median effective dose (ED50) in test [2] was 2.2 mg/kg; in test [3], greater than 20 mg/kg.

In test [1], `CC(=O)Nc1cc(C(C)=O)ccc1OCCCN1CCC(c2noc3cc(F)ccc23)CC1` gave an IC50 of 20 nM. Further, the figures for the ED50 in test [2] and in test [3] were 0.049 mg/kg and 21.1 mg/kg, respectively.

As to `COc1cc(C(C)O)ccc1OCCCN1CCC(c2noc3cc(F)ccc23)CC1` (stereo unspecified), the 50% inhibitory concentration (IC50) in test [1] was 22 nM. Moreover, the ED50 is 0.12 mg/kg in test [2] and 22.7 mg/kg in test [3].

In test [1], `COc1cc(C(C)=O)cc(OC)c1OCCCN1CCC(c2noc3cc(F)ccc23)CC1` showed a half-inhibitory concentration (IC50) of less than 10 nM. The results for the ED50 in test [2] and in test [3] were 0.72 mg/kg and 13.6 mg/kg, respectively.

For the compound `COc1cc(C(=O)N(C)C)ccc1OCCCN1CCC(c2noc3cc(F)ccc23)CC1`, in test [1], the half-maximal inhibitory concentration (IC50) amounted to 5.2 nM. For the same compound, the ED50 in test [2] turned out to be 0.72 mg/kg; in test [3], 26.7 mg/kg.

As to `COc1ccc(NC(C)=O)cc1OCCCN1CCC(c2noc3cc(F)ccc23)CC1`, in test [1], the IC50 is 3.8 nM. Further, the 50% effective dose (ED50) in test [2] was found to be 0.6 mg/kg; in test [3], 30.1 mg/kg.

With `CC(=O)c1cc(C)ccc1OCCCN1CCC(c2noc3cc(F)ccc23)CC1`, the IC50 in test [1] was 153 nM. For the same compound, the ED50 in test [2] stood at 5.6 mg/kg; in test [3], 25.1 mg/kg.

As for `COc1cc(C#N)ccc1OCCCN1CCC(c2noc3cc(F)ccc23)CC1`, the concentration for half-maximal inhibition (IC50) in test [1] is 45 nM. For the same compound, the ED50 in test [2] came to 1 mg/kg; in test [3], 15.7 mg/kg.

Regarding `CCc1ccc(OCCCN2CCC(c3noc4cc(F)ccc34)CC2)c(OC)c1`, the IC50 in test [1] is 16 nM. Also, the ED50 was determined as 0.18 mg/kg in test [2] and 9.5 mg/kg in test [3].

Compound `COc1cc(C(C)=O)ccc1OCCCN1CCC(c2noc3ccc(F)cc23)CC1` yielded a 50% inhibitory concentration (IC50) in test [1] of 122 nM. The ED50 was 5.2 mg/kg in test [2] and greater than 80 mg/kg in test [3].

On to `Nc1ccccc1OCCCN1CCC(c2noc3cc(F)ccc23)CC1`, for which the ED50 in test [2] was determined as 0.42 mg/kg; in test [3] it was 5.5 mg/kg.

As to `COc1ccccc1OCCCN1CCC(c2noc3cc(F)ccc23)CC1`, the IC50 in test [1] is reported as 5.2 nM. In addition, the ED50 is 0.48 mg/kg in test [2] and 9.7 mg/kg in test [3].

`CC(=O)c1ccc(OCCCN2CCC(c3noc4cc(F)ccc34)CC2)c(C)c1`: the ED50 in test [2] was determined as 0.25 mg/kg; in test [3], 31.4 mg/kg.

Regarding `COc1ccc(N)cc1OCCCN1CCC(c2noc3cc(F)ccc23)CC1`, the IC50 in test [1] is 2 nM. In addition, the 50% effective dose (ED50) turned out to be 0.16 mg/kg in test [2] and 13 mg/kg in test [3].

Consider `C=C(C)c1ccc(OCCCN2CCC(c3noc4cc(F)ccc34)CC2)c(OC)c1`, for which, in test [1], the IC50 is reported as 20 nM. Moreover, the median effective dose (ED50) in test [2] came out at 0.55 mg/kg; in test [3], 25 mg/kg.

In the case of `COc1cc(C(C)=O)ccc1NCCCN1CCC(c2noc3cc(F)ccc23)CC1`, in test [1], the IC50 is 18 nM. Moreover, the ED50 in test [2] is 0.26 mg/kg; in test [3], 9.3 mg/kg.

As to `COc1cc(C(N)=O)ccc1OCCCN1CCC(c2noc3cc(F)ccc23)CC1`, the IC50 in test [1] stood at 0.9 nM. Besides, the figures for the ED50 in test [2] and in test [3] were 1.6 mg/kg and 22.7 mg/kg, respectively.

`COc1cc(C(C)=O)ccc1SCCCN1CCC(c2noc3cc(F)ccc23)CC1` returned a 50% inhibitory concentration (IC50) in test [1] of 41 nM. For the same compound, the values for the median effective dose (ED50) in test [2] and in test [3] were 2 mg/kg and 13.6 mg/kg, respectively.

`COc1cc(C(C)=O)ccc1OCCCN1CCC(c2noc3cc(Cl)ccc23)CC1` showed an IC50 in test [1] of 4.9 nM. For the same compound, the ED50 in test [2] was 3.3 mg/kg; in test [3], greater than 80 mg/kg.

As for `COc1cc(C(C)=O)ccc1OCCCCN1CCC(c2noc3cc(F)ccc23)CC1`, the IC50 in test [1] stood at 8.5 nM. Further, the 50% effective dose (ED50) in test [2] worked out at 0.68 mg/kg; in test [3], 7.5 mg/kg.

`COc1cc(C(C)=O)ccc1OCCCCN1CCC(c2noc3ccccc23)CC1` displayed an IC50 in test [1] of 34 nM. Besides, the median effective dose (ED50) in test [2] is 1.6 mg/kg; in test [3] it was 17 mg/kg.

On to `COc1cc(C(C)=O)ccc1OCCN1CCC(c2noc3ccccc23)CC1`, for which the half-inhibitory concentration (IC50) in test [1] is reported as 26 nM. The ED50 in test [2] was determined as 7.4 mg/kg.

As for `COc1cc(/C(C)=N\N)ccc1OCCCN1CCC(c2noc3cc(F)ccc23)CC1`, the IC50 in test [1] is 20 nM. In addition, the ED50 turned out to be 0.64 mg/kg in test [2] and 17.4 mg/kg in test [3].

As for `CSc1cc(C(C)=O)ccc1OCCCN1CCC(c2noc3cc(F)ccc23)CC1`, the IC50 in test [1] is given as 170 nM. Besides, in test [2], it took a dose of 20 mg/kg to reach the 50% effect level (ED50).

Turning to `COc1cc(C(C)=O)ccc1OCCN1CCC(c2noc3cc(F)ccc23)CC1`, the concentration for half-maximal inhibition (IC50) in test [1] was found to be 67 nM. For the same compound, the figures for the ED50 in test [2] and in test [3] were 5.3 mg/kg and greater than 80 mg/kg, respectively.

In test [1], `COc1cc(/C(C)=N\O)ccc1OCCCN1CCC(c2noc3cc(F)ccc23)CC1` showed an IC50 of 0.7 nM. The median effective dose (ED50) in test [2] is 1.1 mg/kg; in test [3], greater than 80 mg/kg.

In test [1], `COc1cc(C(C)=O)ccc1OCCCN1CCC(c2noc3ccccc23)CC1` came in with a half-inhibitory concentration (IC50) of 3.5 nM. Besides, the median effective dose (ED50) in test [2] was 0.67 mg/kg; in test [3], 20.8 mg/kg.

On to `CC(=O)c1ccc(OCCCN2CCC(c3noc4cc(F)ccc34)CC2)cc1C`, for which, in test [1], the half-maximal inhibitory concentration (IC50) stood at 36 nM. Moreover, the ED50 in test [2] stood at 1.2 mg/kg; in test [3], 52.3 mg/kg.

`Fc1ccc2c(C3CCN(CCCOc4ccccc4)CC3)noc2c1` displayed an IC50 in test [1] of 33 nM. In addition, the results for the ED50 in test [2] and in test [3] were 0.62 mg/kg and 7.1 mg/kg, respectively.

With `CCOc1cc(C(C)=O)ccc1OCCCN1CCC(c2noc3cc(F)ccc23)CC1`, in test [1], the IC50 is 3.8 nM. In addition, the values for the ED50 in test [2] and in test [3] were 0.56 mg/kg and 14.5 mg/kg, respectively.

As to `COc1cc2c(cc1OCCCN1CCC(c3noc4cc(F)ccc34)CC1)CCCC2=O`, the IC50 in test [1] is less than 10 nM. Further, the 50% effective dose (ED50) in test [2] is 2.3 mg/kg; in test [3], 25 mg/kg.
